Source: ChEMBL document CHEMBL4406895, “Discovery of amide-bridged pyrrolo[2,3-d]pyrimidines as tumor targeted classical antifolates with selective uptake by folate receptor α and inhibition of de novo purine nucleotide biosynthesis” (Bioorg Med Chem, 2019)
pIC50: −log10 of the molar value. Active and inactive are the calls of the source. No cut-off for these calls is given here.

How the values were obtained:
[1] = Antiproliferative activity in Chinese hamster R2 cells deficient in RFC, PCFT, and FRalpha assessed as reduction in cell growth after 96 hrs by Cell-Titer Blue assay; format: cell-based; settings: Cricetulus griseus, R2, 96 h
Procedure, shortened: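 CHO sublines were transfected lines kept with 1 mg/ml G418 (R2 is the transporter-null parent). Cells were exposed to 0–1000 nM drug for 96 h at 37 °C, 5% CO2, in folate-free RPMI with 10% dFBS and 25 nM leucovorin. CellTiter-Blue fluorescence read at ex 560/em 590 nm. IC50 is 50% loss of growth from dose–response curves, mean ± SE of 3–10 experiments.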

[2] = Binding affinity to human FRalpha/RFC/PCFT expressed in KB cells assessed as antiproliferative activity measured as reduction in cell growth after 96 hrs by Cell-Titer Blue assay; format: cell-based
Procedure, shortened: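 RT16 cells were precultured 72 h in folate-free RPMI with 10% dFBS; KB cells were maintained in folate-free RPMI with 10% FBS. Drug at 0–1000 nM for 96 h at 37 °C, 5% CO2, with 2 nM leucovorin. Parallel wells had 200 nM folic acid to block FR uptake. CellTiter-Blue fluorescence (ex 560/em 590 nm). IC50 from dose–response, mean ± SE of 3–10 experiments.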

[3] = molecular target: T1, Trifunctional purine biosynthetic protein adenosine-3 (Homo sapiens) (UniProt P22102); experiment: Inhibition of GAFTase in human KB cells assessed as inhibition of [14C(U)glycine incorporation into [14C]formyl GAR preincubated for 30 mins followed by [14C](U)glycine addition and measured after 16 hrs; format: cell-based
T1 sequence (whole entry): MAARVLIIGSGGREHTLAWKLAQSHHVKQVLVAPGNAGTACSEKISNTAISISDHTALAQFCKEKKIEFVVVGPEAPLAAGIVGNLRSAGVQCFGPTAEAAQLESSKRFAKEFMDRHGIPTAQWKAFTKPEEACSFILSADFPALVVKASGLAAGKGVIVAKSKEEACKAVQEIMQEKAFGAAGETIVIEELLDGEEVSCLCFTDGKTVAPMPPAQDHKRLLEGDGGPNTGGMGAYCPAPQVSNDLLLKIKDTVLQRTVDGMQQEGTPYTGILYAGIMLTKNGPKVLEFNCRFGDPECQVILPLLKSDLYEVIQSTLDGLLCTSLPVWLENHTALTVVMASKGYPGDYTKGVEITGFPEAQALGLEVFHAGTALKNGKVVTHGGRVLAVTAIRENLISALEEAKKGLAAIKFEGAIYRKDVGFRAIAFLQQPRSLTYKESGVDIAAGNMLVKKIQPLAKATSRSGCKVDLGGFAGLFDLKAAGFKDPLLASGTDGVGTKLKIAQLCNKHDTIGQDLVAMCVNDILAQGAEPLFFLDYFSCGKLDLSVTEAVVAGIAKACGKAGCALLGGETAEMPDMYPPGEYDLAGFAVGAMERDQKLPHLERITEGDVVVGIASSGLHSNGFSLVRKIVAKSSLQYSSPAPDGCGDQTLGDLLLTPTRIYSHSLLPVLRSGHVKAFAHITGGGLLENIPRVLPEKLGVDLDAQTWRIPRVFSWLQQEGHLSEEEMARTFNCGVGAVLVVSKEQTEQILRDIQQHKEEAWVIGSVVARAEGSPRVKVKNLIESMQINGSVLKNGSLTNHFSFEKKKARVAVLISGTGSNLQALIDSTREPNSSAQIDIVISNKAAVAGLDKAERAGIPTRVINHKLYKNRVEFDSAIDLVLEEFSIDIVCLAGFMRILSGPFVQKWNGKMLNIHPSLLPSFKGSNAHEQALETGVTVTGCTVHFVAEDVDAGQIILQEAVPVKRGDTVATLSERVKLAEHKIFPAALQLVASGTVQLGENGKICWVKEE
Procedure, shortened: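 KB cells adhered 24 h, then were washed and given drug (concentration range; DMSO controls) for 1 h in folate- and glutamine-depleted medium with 2 nM leucovorin. Azaserine 4 µM final was added for 30 min, then L-glutamine 2 mM and [14C(U)]glycine (0.1 mCi/L) for 16 h. TCA extracts yielded pmol [14C]formyl GAR/mg protein. IC50 relative to untreated controls, triplicates.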

KB [4] = experiment: Antiproliferative activity against human KB cells at 0.1 to 10000 nM after 96 hrs in presence of 60 uM adenosine by Cell-Titer blue assay; format: functional, cell-based
Procedure, shortened: (§1)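 KB cells grown in folate-, nucleoside- and glycine-free RPMI 1640 with 10% dialyzed FBS, L-glutamine, antibiotics and 2 nM leucovorin across a drug concentration range. Protectants: thymidine 10 μM, glycine 130 μM, adenosine 60 μM or AICA 320 μM. Parallel incubations had no additions. Viable cells read by CellTiter-Blue fluorescence. At least triplicate experiments.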

KB [5] = experiment: Antiproliferative activity against human KB cells at 0.1 to 10000 nM after 96 hrs in presence of 130 uM glycine by Cell-Titer blue assay; format: functional, cell-based; procedure, shortened: as §1
KB [6] = experiment: Antiproliferative activity against human KB cells at 0.1 to 10000 nM after 96 hrs in presence of 10 uM thymidine by Cell-Titer blue assay; format: functional, cell-based; procedure, shortened: as §1
KB [7] = experiment: Antiproliferative activity against human KB cells up to 1 uM after 96 hrs in presence of 320 uM AICA by Cell-Titer blue assay; format: functional, cell-based; procedure, shortened: as §1

| inhibition [3] | Compound | pIC50 [1] | pIC50 [2] | Activity (KB [4]) | Activity (KB [5]) | Activity (KB [6]) | Activity (KB [7]) |
| --- | --- | --- | --- | --- | --- | --- | --- |
|  | CN(Cc1cc2c(=O)[nH]c(N)nc2[nH]1)C(=O)c1csc(C(=O)N[C@@H](CCC(=O)O)C(=O)O)c1 | < 6.00 | < 6.00 |  |  |  |  |
| Active | CN(Cc1cc2c(=O)[nH]c(N)nc2[nH]1)C(=O)c1ccc(C(=O)N[C@@H](CCC(=O)O)C(=O)O)cc1 | < 6.00 | 8.85 | inactive | Active | Active |  |
|  | CN(Cc1cc2c(=O)[nH]c(N)nc2[nH]1)C(=O)c1cc(C(=O)N[C@@H](CCC(=O)O)C(=O)O)cs1 | < 6.00 | 7.16 |  |  |  |  |
| Active | CN(Cc1cc2c(=O)[nH]c(N)nc2[nH]1)C(=O)c1ccc(C(=O)N[C@@H](CCC(=O)O)C(=O)O)s1 | < 6.00 | 8.37 | inactive | Active | Active |  |
|  | CN(Cc1cc2c(=O)[nH]c(N)nc2[nH]1)C(=O)c1cccc(C(=O)N[C@@H](CCC(=O)O)C(=O)O)c1 | < 6.00 | 8.20 |  |  |  |  |
|  | CN(Cc1cc2c(=O)[nH]c(N)nc2[nH]1)S(=O)(=O)c1ccc(C(=O)N[C@@H](CCC(=O)O)C(=O)O)cc1 | < 6.00 | 6.17 |  |  |  |  |
|  | Nc1nc2[nH]c(CCCc3ccc(C(=O)N[C@@H](CCC(=O)O)C(=O)O)s3)cc2c(=O)[nH]1 |  |  | inactive | Active | Active | inactive |
|  | Nc1nc2[nH]c(CCCc3ccc(C(=O)N[C@@H](CCC(=O)O)C(=O)O)cc3)cc2c(=O)[nH]1 |  |  | inactive | Active | Active | inactive |
